Experimental findings from ChEMBL document CHEMBL4138260, “Novel Naphthalimide Aminothiazoles as Potential Multitargeting Antimicrobial Agents” (ACS Med Chem Lett, 2017) are described below.

Converted amounts (≈) assume the structure as drawn. The source made the active and inactive calls. No cut-off for these calls is given here. Some results are limits rather than exact numbers.

In data set [1] the test system is Acinetobacter baumannii. Put plainly: Antimicrobial activity against Acinetobacter baumannii after 24 hrs by two fold serial dilution method. Type of data set: functional. In outline:
(§1)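 MIC determined in vitro by two-fold serial dilution, following the procedure recommended by the Clinical and Laboratory Standards Institute (CLSI).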

Data set [2] concerns Escherichia coli. The data set is described as follows: Antimicrobial activity against Escherichia coli ATCC 25922 after 24 hrs by two fold serial dilution method. Format: functional. Conditions: for MIC: ATCC 25922, 24 h. In outline: (§2)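 MICs by CLSI-recommended two-fold serial broth dilution against the listed bacterial strains.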
Data set [3] has as its system Acinetobacter baumannii. Put plainly: Potency index, ratio of chloromycin MIC to compound MIC against Acinetobacter baumannii. Type of data set: functional.
In data set [4] the test system is Klebsiella pneumoniae. Put plainly: Antimicrobial activity against Klebsiella pneumoniae after 24 hrs by two fold serial dilution method. Format: functional, organism-based. In outline:
as §1

For data set [5], the system named is Enterococcus faecalis. The data set is described as follows: Antimicrobial activity against Enterococcus faecalis after 24 hrs by two fold serial dilution method. Format: functional, organism-based. Summed up:
as §1

Data set [6] has as its system Pseudomonas aeruginosa. Put plainly: Antimicrobial activity against Pseudomonas aeruginosa ATCC 27853 after 24 hrs by two fold serial dilution method. Format: functional. Summed up: as §2
Data set [7] relates to Staphylococcus aureus. The data set is described as follows: Antimicrobial activity against Staphylococcus aureus after 24 hrs by two fold serial dilution method. Format: functional, organism-based. Summed up: as §1
The subject of data set [8] is Staphylococcus aureus. The data set is described as follows: Antimicrobial activity against Staphylococcus aureus ATCC 29213 after 24 hrs by two fold serial dilution method. Type of data set: functional. In outline:
as §2

Data set [9] relates to Staphylococcus aureus. The data set is described as follows: Antimicrobial activity against Staphylococcus aureus ATCC 25923 after 24 hrs by two fold serial dilution method. Type of data set: functional. Summed up: as §2
The test system of data set [10] is Staphylococcus aureus. Put plainly: Antimicrobial activity against methicillin-resistant Staphylococcus aureus after 24 hrs by two fold serial dilution method. Format: functional. In outline:
as §2

Data set [11] has as its system Escherichia coli. The data set is described as follows: Antimicrobial activity against Escherichia coli after 24 hrs by two fold serial dilution method. Type of data set: functional. In outline: as §2
The subject of data set [12] is Pseudomonas aeruginosa. The data set is described as follows: Antimicrobial activity against Pseudomonas aeruginosa after 24 hrs by two fold serial dilution method. Type of data set: functional. Summed up:
as §2

Data set [13] has as its system Escherichia coli. Put plainly: Membrane permeabilization of Escherichia coli cytoplasmic membrane at 12 times MIC after 60 mins by propidium iodide staining based fluorescence assay. Type of data set: functional, organism-based. In outline:
(§3)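 Cytoplasmic membrane permeabilization of MRSA or E. coli with propidium iodide. Fluorescence intensity of the compound/PI-treated bacterial mixtures was followed over time up to steady state, with two control groups run in parallel.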

Data set [14] can be described thus: Cytotoxicity against […] RAW264.7 cells assessed as cell viability at 128 ug/ml after 24 hrs by MTT assay. Format: cell-based. Conditions: read-out: Activity. Summed up: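 Cytotoxicity in […] RAW 264.7 macrophages by MTT assay at concentrations up to 128 μg/mL. Read-out was percent cell viability.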
A general note: Tetrazolium dyes change colour on reduction, which living cells bring about.

The subject of data set [15] is Staphylococcus aureus. The data set is described as follows: Bactericidal activity against methicillin-resistant Staphylococcus aureus assessed as log reduction in bacterial count at 4 times MIC measured up to 7 hrs by time kill assay. Type of data set: functional. In outline:
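Time-kill kinetics against MRSA with the compound at 4 × MIC. Viable bacteria were counted over time as log CFU/mL.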

For data set [16], the target named is Albumin (Homo sapiens, UniProt P02768). The data set is described as follows: Binding affinity to human serum albumin by UV-visible absorption spectroscopy. Format: ADME. Conditions: isolated protein.
Sequence of Albumin (P02768 whole entry): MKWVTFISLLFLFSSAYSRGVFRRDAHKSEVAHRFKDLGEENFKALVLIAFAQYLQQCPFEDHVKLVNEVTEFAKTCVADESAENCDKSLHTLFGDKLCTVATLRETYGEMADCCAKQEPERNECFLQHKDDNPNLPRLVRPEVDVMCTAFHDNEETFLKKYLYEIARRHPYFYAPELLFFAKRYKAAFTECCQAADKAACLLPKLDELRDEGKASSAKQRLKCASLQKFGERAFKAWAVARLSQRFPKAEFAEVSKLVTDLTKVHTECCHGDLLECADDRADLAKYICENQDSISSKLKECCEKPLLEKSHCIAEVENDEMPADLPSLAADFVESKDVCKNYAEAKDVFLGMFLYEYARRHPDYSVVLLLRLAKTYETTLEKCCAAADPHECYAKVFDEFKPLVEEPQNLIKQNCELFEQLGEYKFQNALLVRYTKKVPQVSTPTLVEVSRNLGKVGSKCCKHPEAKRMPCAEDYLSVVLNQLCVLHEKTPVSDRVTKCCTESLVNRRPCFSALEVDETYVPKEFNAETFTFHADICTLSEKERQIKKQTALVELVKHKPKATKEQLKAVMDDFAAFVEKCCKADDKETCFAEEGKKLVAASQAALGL
For data set [17], the system named is DNA. Put plainly: Induction of methicillin-resistant Staphylococcus aureus DNA intercalation assessed as compound-DNA complex formation incubated for 1 hr by UV-visible absorption spectroscopy. Format: nucleic-acid assay.
Data set [18] deals with Staphylococcus aureus. Put plainly: Antimicrobial activity against methicillin-resistant Staphylococcus aureus measured every 24 hrs post passages for 16 days. Format: functional, organism-based. In outline: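 Resistance-development study in MRSA, with MIC re-measured over serial passages. Norfloxacin and chloromycin were run alongside as reference drugs.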
In data set [19] the test system is Escherichia coli. The data set is described as follows: Potency index, ratio of norfloxacin MIC to compound MIC against Escherichia coli ATCC 25922. Type of data set: functional.
Data set [20] has as its system Escherichia coli. Put plainly: Potency index, ratio of chloromycin MIC to compound MIC against Escherichia coli ATCC 25922. Type of data set: functional.
Data set [21] deals with Staphylococcus aureus. Put plainly: Membrane permeabilization of methicillin-resistant Staphylococcus aureus cytoplasmic membrane at 12 times MIC after 60 mins by propidium iodide staining based fluorescence assay. Type of data set: functional, organism-based. In outline:
as §3

For `CCn1cc(C(=O)O)c(=O)c2cc(F)c(N3CCNCC3)cc21` [NORFLOXACIN], the MIC in data set [1] and in [2] was 8 µg/mL (≈ 25.1 µM) in each case.
For `O=C1c2cccc3c(N4CCOCC4)ccc(c23)C(=O)N1Nc1nccs1`, the MIC (in general, the lowest concentration found to suppress growth) in [1] came out at 8 µg/mL (≈ 21 µM). Moreover, in data set [3], the Ratio is 2.
Take `CCCCCCCCCCCCCCCCN1CCN(c2ccc3c4c(cccc24)C(=O)N(Nc2nccs2)C3=O)CC1`: the outcome in data set [4], in [5], in [6], in data set [1], in data set [7] and in data set [8] was inactive. In addition, the outcome in [9], in [2], in [10], in [11] and in data set [12] was inactive.
Take `CCCCCCCCCCN1CCN(c2ccc3c4c(cccc24)C(=O)N(Nc2nccs2)C3=O)CC1`: the result in [4], in [5], in data set [6], in [1], in [7] and in data set [8] was inactive. Moreover, the outcome in [9], in data set [2], in data set [10], in data set [11] and in [12] was inactive.
As to `CCCCCCCCCCCCN1CCN(c2ccc3c4c(cccc24)C(=O)N(Nc2nccs2)C3=O)CC1`, the result in data set [4], in [5], in data set [6], in data set [1], in [7] and in [8] was inactive. The outcome in data set [9], in data set [2], in data set [10], in data set [11] and in data set [12] was inactive.
Turning to `O=C1c2cccc3c(Br)ccc(c23)C(=O)N1Nc1nccs1`, the result in data set [4], in data set [5], in data set [6], in [1], in data set [7] and in data set [8] was Active. Also, the result in data set [9], in [2], in data set [10], in data set [11] and in [12] was Active.
As for `O=C1c2cccc3c(N4CCNCC4)ccc(c23)C(=O)N1Nc1nccs1`, the result in [13], in data set [17], in data set [18] and in [21] was Active. Also, in data set [14], the viability at 24 h, 128 ug/ml was 80.1%. Moreover, the MIC was 4 to 16 µg/mL (≈ 10.5 to 42.2 µM) in data set [6] (ATCC 27853, 24 h); 2 µg/mL (≈ 5.27 µM) in [8] (ATCC 29213, 24 h); 4 µg/mL (≈ 10.5 µM) in data set [9] (ATCC 25923, 24 h); 4 to 16 µg/mL (≈ 10.5 to 42.2 µM) in [2]; 4 µg/mL (≈ 10.5 µM) in data set [10]; 4 to 16 µg/mL (≈ 10.5 to 42.2 µM) in data set [11]. Also, the MIC in data set [12] is 4 to 16 µg/mL (≈ 10.5 to 42.2 µM). Besides, the result in [1] was inactive. Further, the Activity is on record as over 3 CFU/ml in data set [15] and “Active” in data set [16]. Besides, the Ratio in data set [19] was 2; in data set [20], 4.
